# According to ChEMBL document CHEMBL4673226, “Development of 5-Aminopyrazole-4-carboxamide-based Bumped-Kinase Inhibitors for Cryptosporidiosis Therapy” (J Med Chem, 2019):
# pEC50, pIC50: −log10 of the molar value. Activity calls are given as the source filed them. The rule behind the calls is not given here.
# Legend:
# [1] = Drug level in mouse fecus at 25 mg/kg, po; conditions: read-out: Drug uptake, in vivo
# [2] = Clearance in mouse at 25 mg/kg, po; type: ADME, organism-based; conditions: in vivo
# [3] = Half life in mouse at 25 mg/kg, po; conditions: in vivo
# [4] = AUC in mouse at 25 mg/kg, po; type: ADME, organism-based; parameters: dose 25 mg/kg; conditions: in vivo
# [5] = Protein binding in human plasma by dialysis method
# [6] = Solubility in pH 2.0 solution
# [7] = Solubility in pH 6.5 solution
# [8] = system: HepG2; experiment: Toxicity in human HepG2 cells; type: cell-based
# [9] = Toxicity in human CRL-8155 cells; type: cell-based
# [10] = biological target: Voltage-gated inwardly rectifying potassium channel KCNH2 (Homo sapiens, UniProt Q12809); experiment: Inhibition of human ERG by thallium flux assay
# Voltage-gated inwardly rectifying potassium channel KCNH2, sequence (Q12809 whole entry): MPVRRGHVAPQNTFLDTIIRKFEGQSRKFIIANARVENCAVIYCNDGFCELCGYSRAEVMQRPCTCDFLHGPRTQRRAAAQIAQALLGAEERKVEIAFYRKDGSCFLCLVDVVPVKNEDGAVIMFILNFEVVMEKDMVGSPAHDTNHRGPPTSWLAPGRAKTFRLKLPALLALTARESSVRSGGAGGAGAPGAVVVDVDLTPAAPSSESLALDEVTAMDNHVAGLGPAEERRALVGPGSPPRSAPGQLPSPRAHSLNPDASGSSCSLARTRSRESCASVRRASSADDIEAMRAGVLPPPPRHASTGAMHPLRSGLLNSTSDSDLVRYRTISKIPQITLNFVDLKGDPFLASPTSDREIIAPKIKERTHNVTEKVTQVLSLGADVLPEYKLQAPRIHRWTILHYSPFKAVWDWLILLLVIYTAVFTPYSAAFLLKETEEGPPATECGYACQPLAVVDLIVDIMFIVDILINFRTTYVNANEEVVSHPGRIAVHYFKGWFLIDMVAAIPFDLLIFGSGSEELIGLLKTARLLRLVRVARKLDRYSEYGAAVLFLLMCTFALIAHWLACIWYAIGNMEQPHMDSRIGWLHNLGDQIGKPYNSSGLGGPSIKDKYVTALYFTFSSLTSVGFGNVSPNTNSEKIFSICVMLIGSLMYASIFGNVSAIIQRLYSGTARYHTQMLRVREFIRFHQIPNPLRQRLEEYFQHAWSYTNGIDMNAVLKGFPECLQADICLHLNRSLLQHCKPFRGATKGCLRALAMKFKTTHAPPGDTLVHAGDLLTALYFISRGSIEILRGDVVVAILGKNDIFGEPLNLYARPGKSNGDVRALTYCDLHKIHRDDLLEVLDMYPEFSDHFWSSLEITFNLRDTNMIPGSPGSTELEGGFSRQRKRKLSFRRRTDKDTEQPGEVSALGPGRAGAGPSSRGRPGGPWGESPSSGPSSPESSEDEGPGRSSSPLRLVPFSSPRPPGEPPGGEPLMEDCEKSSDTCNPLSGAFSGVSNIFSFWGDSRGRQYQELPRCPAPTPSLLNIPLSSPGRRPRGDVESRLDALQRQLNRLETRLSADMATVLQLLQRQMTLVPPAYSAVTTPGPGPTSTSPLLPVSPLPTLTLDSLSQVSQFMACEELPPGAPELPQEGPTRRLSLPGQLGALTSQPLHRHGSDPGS
# [11] = system: Cryptosporidium parvum; experiment: Antimicrobial activity against nano-luciferase-expressing Cryptosporidium parvum infected in human HCT8 cells incubated for 72 hrs by luciferase reporter gene assay; type: functional, organism-based; conditions: HCT-8, 72 h
# [12] = Inhibition of Cryptosporidium parvum CDPK1 assessed as reduction in ATP consumption using BioSyntide-2 substrate incubated for 90 mins by luciferase reporter gene assay
# [13] = biological target: Proto-oncogene tyrosine-protein kinase Src (Homo sapiens, UniProt P12931); experiment: Inhibition of SRC (unknown origin); type: ADME
# Proto-oncogene tyrosine-protein kinase Src, sequence (P12931 2-536 limits assumed): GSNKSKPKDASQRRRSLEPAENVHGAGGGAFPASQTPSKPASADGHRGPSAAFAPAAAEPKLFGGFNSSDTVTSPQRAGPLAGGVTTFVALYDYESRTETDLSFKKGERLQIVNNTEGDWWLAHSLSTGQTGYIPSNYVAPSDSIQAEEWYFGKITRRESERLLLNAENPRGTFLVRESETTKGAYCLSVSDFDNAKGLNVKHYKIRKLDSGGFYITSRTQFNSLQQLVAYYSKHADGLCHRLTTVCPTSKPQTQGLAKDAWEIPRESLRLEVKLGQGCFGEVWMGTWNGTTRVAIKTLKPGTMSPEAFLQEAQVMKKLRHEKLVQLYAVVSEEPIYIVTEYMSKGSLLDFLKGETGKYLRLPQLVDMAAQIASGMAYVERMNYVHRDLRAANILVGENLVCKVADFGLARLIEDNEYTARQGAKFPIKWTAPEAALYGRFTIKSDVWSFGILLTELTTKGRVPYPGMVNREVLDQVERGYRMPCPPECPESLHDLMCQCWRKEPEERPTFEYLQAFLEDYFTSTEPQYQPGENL
# [14] = in vivo; conditions: mouse, po, 25 mg/kg
# [15] = in vivo; conditions: mouse, po, 25 mg/kg; remark: listed apart in the source
# [16] = system: Cryptosporidium parvum; experiment: Antimicrobial activity against nano-luciferase-expressing Cryptosporidium parvum infected in IFN-gamma KO B6.129S7-Ifngtm1Ts/J mouse assessed as log reduction of infection at 20 mg/kg, po BID for 5 days beginning on day 6 post infection relative untreated control; type: functional, organism-based; conditions: time 5.0 day
# [17] = system: Cryptosporidium parvum; experiment: Antimicrobial activity against nano-luciferase-expressing Cryptosporidium parvum infected in IFN-gamma KO B6.129S7-Ifngtm1Ts/J mouse assessed as log reduction of infection at 10 mg/kg, po BID for 5 days beginning on day 6 post infection relative untreated control; type: functional, organism-based; conditions: time 5.0 day
# [18] = system: Cryptosporidium parvum; experiment: Antimicrobial activity against nano-luciferase-expressing Cryptosporidium parvum infected in IFN-gamma KO B6.129S7-Ifngtm1Ts/J mouse assessed as log reduction of infection at 60 mg/kg, po QD for 5 days beginning on day 6 post infection relative untreated control; conditions: time 5 day
# [19] = Protein binding in mouse plasma by dialysis method
# [20] = system: Cryptosporidium parvum; experiment: Antimicrobial activity against nano-luciferase-expressing Cryptosporidium parvum infected in IFN-gamma KO B6.129S7-Ifngtm1Ts/J mouse assessed as log reduction of infection at 25 mg/kg, po QD for 5 days beginning on day 6 post infection relative untreated control; type: functional; conditions: time 5 day
# [21] = Plasma concentration in mouse at 100 mg/kg, po QD for 7 days measured after 72 hrs by LC-MS/MS analysis; type: ADME, organism-based; conditions: time 7 day
# Procedure, shortened: (§1)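 Multiple-dose oral tolerability study in mice at 100 or 250 mg/kg over 7 days. Plasma was taken 2 h after dose 2, before dose 3, 2 h after dose 5, and 24, 48 and 72 h after dose 7. Drug was quantified by LC-MS/MS. Blood and organs were collected after the final dose.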
# [22] = Plasma concentration in mouse at 100 mg/kg, po QD for 7 days measured after 24 hrs by LC-MS/MS analysis; type: ADME, organism-based; conditions: time 7 day; procedure, shortened: as §1
# [23] = Plasma concentration in mouse at 100 mg/kg, po QD for 7 days measured after 48 hrs by LC-MS/MS analysis; type: ADME, organism-based; conditions: time 7 day; procedure, shortened: as §1
# [24] = Plasma concentration in mouse at 100 mg/kg, po QD for 5 days measured after 2 hrs by LC-MS/MS analysis; type: ADME, organism-based; conditions: time 5 day; procedure, shortened: as §1
# [25] = Plasma concentration in mouse at 100 mg/kg, po QD for 2 days measured after 2 hrs by LC-MS/MS analysis; type: ADME, organism-based; conditions: time 2 day; procedure, shortened: as §1
# [26] = Toxicity in mouse assessed as effect on serum chemistry parameters at 100 to 250 mg/kg, po QD for 7 days; type: organism-based; conditions: in vivo, 168 h, dose 100-250 mg/kg, time 7 day
# [27] = Toxicity in mouse assessed as effect on CBC parameters at 100 to 250 mg/kg, po QD for 7 days; type: organism-based; conditions: in vivo, 168 h, dose 100-250 mg/kg, time 7 day
# [28] = Toxicity in mouse assessed as effect on organ parameters at 100 to 250 mg/kg, po QD for 7 days by histological analysis; type: organism-based; conditions: in vivo, 168 h, dose 100-250 mg/kg, time 7 day
# [29] = Toxicity in mouse assessed as induction of lethargy at 250 mg/kg, po QD for 7 days; type: organism-based; conditions: in vivo, 168 h, time 7 day
# [30] = Toxicity in mouse at 100 mg/kg, po QD for 7 days; type: organism-based; conditions: in vivo, 168 h, time 7 day
# [31] = Toxicity in mouse assessed as induction of lack of grooming at 250 mg/kg, po QD for 7 days; type: organism-based; conditions: in vivo, 168 h, time 7 day
# [32] = Toxicity in mouse assessed as induction of distress at 100 to 250 mg/kg, po; type: organism-based; conditions: in vivo, dose 100-250 mg/kg
# Procedure, shortened: (§2)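 Escalating single oral doses were given to mice until toxicity signs appeared. Regimens were 100, 150, 200 and 250 mg/kg, and 150, 200, 300, 400 and 600 mg/kg. Escalation was limited by solubility in the dosing solution.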
# [33] = Toxicity in mouse at 100 to 250 mg/kg, po; type: organism-based; conditions: in vivo, dose 100-250 mg/kg; procedure, shortened: as §2
# [34] = system: Cryptosporidium parvum; experiment: Antimicrobial activity against nano-luciferase-expressing Cryptosporidium parvum infected in IFN-gamma KO B6.129S7-Ifngtm1Ts/J mouse assessed as log reduction of infection at 15 mg/kg, po QD for 5 days beginning on day 6 post infection relative untreated control; type: functional, organism-based; conditions: time 5.0 day
# [35] = system: Cryptosporidium parvum; experiment: Antimicrobial activity against nano-luciferase-expressing Cryptosporidium parvum infected in IFN-gamma KO B6.129S7-Ifngtm1Ts/J mouse assessed as log reduction of infection at 30 mg/kg, po QD for 5 days beginning on day 6 post infection relative untreated control; type: functional, organism-based; conditions: time 5.0 day
# [36] = Clearance in mouse at 10 mg/kg, po; type: ADME, organism-based; conditions: in vivo
# [37] = AUC in mouse at 10 mg/kg, po; type: ADME, organism-based; parameters: dose 10 mg/kg; conditions: in vivo
# [38] = mouse, in vivo, po, 30 mg/kg, 96 h
# [39] = Plasma concentration in mouse at 250 mg/kg, po QD for 5 days measured after 2 hrs by LC-MS/MS analysis
# [40] = Plasma concentration in mouse at 250 mg/kg, po QD for 3 days measured on pre dose by LC-MS/MS analysis
# [41] = Plasma concentration in mouse at 250 mg/kg, po QD for 2 days measured after 2 hrs by LC-MS/MS analysis
# [42] = Plasma concentration in mouse at 100 mg/kg, po QD for 3 days measured on pre dose by LC-MS/MS analysis
# [43] = Plasma concentration in mouse at 250 mg/kg, po QD for 7 days measured after 72 hrs by LC-MS/MS analysis
# [44] = Plasma concentration in mouse at 250 mg/kg, po QD for 7 days measured after 48 hrs by LC-MS/MS analysis
# [45] = Plasma concentration in mouse at 250 mg/kg, po QD for 7 days measured after 24 hrs by LC-MS/MS analysis
structure (smiles),measurement,setting,value
CC(CCO)n1nc(-c2cnc3cc(OC4CC4)ccc3c2)c(C(N)=O)c1N (stereo not drawn),concentration,[1],4.5 µM
same,CL/F,[2],0.1 mL/min
same,half-life,[3],2.05 h
same,AUC,[4],11769 µmol·min/L
same,fraction unbound,[5],0.49
same,solubility,[6]; pH 2.0 solution,> 100 µM
same,solubility,[7]; pH 6.5 solution,> 100 µM
same,Activity,[8],Non-Toxic
same,Activity,[9],Non-Toxic
same,pIC50,[10],< 4.52
same,pEC50,[11],6.37
same,pIC50,[12],8.70
same,pIC50,[13],< 5.00
same,Cmax,[14],69.2 µM
same,Tmax,[15],0.5 h
CCOc1ccc2cc(-c3nn(C(C)(C)CO)c(N)c3C(N)=O)ccc2n1,Activity,[16],inactive
same,Activity,[17],inactive
same,FC,[18],3.15
same,concentration,[1],0.41 µM
same,CL/F,[2],0.4 mL/min
same,AUC,[4],11412.6 µmol·min/L
same,PPB,[5],84%
same,solubility,[6]; buffer,> 100 µM
same,solubility,[7]; buffer,> 100 µM
same,PPB,[19],80%
same,Activity,[8],Non-Toxic
same,Activity,[9],Non-Toxic
same,pIC50,[12],8.51
same,pIC50,[13],< 5.00
CCOc1ccc2cc(-c3nn(C(C)(C)CO)c(N)c3C(N)=O)ccc2c1,log reduction,[20],0.81
same,concentration,[1],7.1 µM
same,CL/F,[2],0.2 mL/min
same,AUC,[4],9365 µmol·min/L
same,solubility,[6]; buffer,18.8 µM
same,solubility,[7]; buffer,8 µM
same,Activity,[8],Non-Toxic
same,Activity,[9],Non-Toxic
same,pIC50,[12],8.05
same,pIC50,[13],< 5.00
CCOc1ccc2cc(-c3nn(CC4CC4)c(N)c3C(N)=O)ccc2c1,log reduction,[20],0.76
same,concentration,[1],54 µM
same,CL/F,[2],0.5 mL/min
same,AUC,[4],2800.8 µmol·min/L
same,PPB,[5],95%
same,PPB,[19],97%
same,Activity,[8],Non-Toxic
same,Activity,[9],Non-Toxic
same,pIC50,[12],10.52
same,pIC50,[13],5.00
CC(CCO)n1nc(-c2ccc3nc(OC4CC4)ccc3c2)c(C(N)=O)c1N (stereo not drawn),CL/F,[2],0.7 mL/min
same,half-life,[3],1.42 h
same,AUC,[4],1154.1 µmol·min/L
same,solubility,[6]; pH 2.0 solution,> 100 µM
same,solubility,[7]; pH 6.5 solution,98 µM
same,fraction unbound,[19],0.23
same,Activity,[8],Non-Toxic
same,Activity,[9],Non-Toxic
same,pIC50,[10],< 4.52
same,pEC50,[11],6.22
same,pIC50,[12],8.23
same,pIC50,[13],< 5.00
same,Cmax,[14],8.5 µM
same,Tmax,[15],0.667 h
CC(C)(C)n1nc(-c2ccc3cc(OC4CC4)ccc3c2)c(C(N)=O)c1N,concentration at 168 h,[21],0.3 µM
same,concentration at 168 h,[22],26.4 µM
same,concentration at 168 h,[23],4.8 µM
same,concentration at 120 h,[24],49.2 µM
same,concentration at 48 h,[25],36.6 µM
same,Activity,[26],Non-Toxic
same,Activity,[27],Non-Toxic
same,Activity,[28],Non-Toxic
same,Activity,[29],Toxic
same,Activity,[30],Non-Toxic
same,Activity,[31],Toxic
same,Activity,[32],Non-Toxic
same,Activity,[33],Non-Toxic
same,Activity,[34],inactive
same,Activity,[35],Active
same,FC,[18],3.52
same,concentration,[1],0.42 µM
same,CL/F,[36],0.5 mL/min
same,AUC,[37],9098 µmol·min/L
same,PPB,[5],82%
same,solubility,[6]; buffer,83 µM
same,solubility,[7]; buffer,65 µM
same,PPB,[19],95%
same,Activity,[8],Non-Toxic
same,Activity,[9],Non-Toxic
same,pIC50,[12],8.37
same,pIC50,[13],< 5.00
same,Cmax,[38],28.8 µM
same,concentration at 120 h,[39],72.2 µM
same,concentration at 72 h,[40],36.1 µM
same,concentration at 48 h,[41],40.1 µM
same,concentration at 72 h,[42],19.9 µM
same,concentration at 168 h,[43],0.7 µM
same,concentration at 168 h,[44],2.3 µM
same,concentration at 168 h,[45],24.6 µM
